Reference: ChEMBL document CHEMBL1124403, “Studies on semirigid tricyclic analogues of the nigrostriatal toxin 1-methyl-4-phenyl-1,2,3,6-tetrahydropyridine” (J Med Chem, 1989)

How the values were obtained:
Mus musculus [1] = experiment: Black mice were injected intraperitoneally with 100 uMol of test compound and Striatal levels of Dopamine in mice measured after 1 week; format: functional
How it was run: (§1)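 Male C-57 black mice, 8–10 weeks old, 25–30 g, six per data point. Dosed ip at 100 μmol/kg in 50 μL normal saline every hour for 4 h; controls received saline only. Times counted from the last injection. Striata dissected and stored at −80 °C. Dopamine measured by HPLC with electrochemical detection after alumina extraction, with DHBA as internal standard; reported as ng/mg tissue.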

[2] = molecular target: T1, Amine oxidase [flavin-containing] B (Bos taurus, UniProt P56560); experiment: Rate of oxidation against monoamine oxidase B
T1 sequence (P56560 whole entry): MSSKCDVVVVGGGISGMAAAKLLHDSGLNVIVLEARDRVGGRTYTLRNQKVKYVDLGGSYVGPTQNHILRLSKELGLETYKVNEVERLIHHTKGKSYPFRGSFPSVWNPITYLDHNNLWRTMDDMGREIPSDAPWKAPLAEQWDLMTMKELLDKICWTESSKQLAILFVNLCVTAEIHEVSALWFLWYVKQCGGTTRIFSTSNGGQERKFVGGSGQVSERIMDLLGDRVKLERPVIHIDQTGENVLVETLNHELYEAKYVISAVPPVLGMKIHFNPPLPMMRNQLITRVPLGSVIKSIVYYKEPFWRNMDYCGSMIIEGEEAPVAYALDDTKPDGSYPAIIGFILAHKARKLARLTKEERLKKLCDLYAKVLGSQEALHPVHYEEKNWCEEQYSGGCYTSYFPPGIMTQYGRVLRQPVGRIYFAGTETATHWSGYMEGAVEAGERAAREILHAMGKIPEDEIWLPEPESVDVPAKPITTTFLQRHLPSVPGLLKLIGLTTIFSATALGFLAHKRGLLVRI
How it was run: (§2)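 Beef liver mitochondrial MAO-B, purified, 0.1 unit in 50 mM sodium phosphate pH 7.2 with 0.2% reduced Triton X-100. Substrate at 3 mM (3.0 mM). Initial rate of dihydropyridinium product formation read spectrophotometrically at its λmax (345 nm for MPDP⁺, 360 nm for the tricyclic products), in nmol min⁻¹ mL⁻¹. Controls held 10⁻⁶ M pargyline.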

Mus musculus [3] = experiment: (§3) Black mice were injected intraperitoneally with 100 uMol of test compound and Striatal levels of Dopamine in mice measured after 1 month; format: functional; how it was run: as §1
[4] = molecular target: T1, Amine oxidase [flavin-containing] B; experiment: Binding affinity against Monoamine oxidase B
How it was run: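 Beef liver mitochondrial MAO-B, purified and cleared of heme protein by sucrose-gradient centrifugation; 0.02 unit enzyme in 50 mM sodium phosphate pH 7.2 with 0.2% (w/v) reduced Triton X-100. Inhibitor at 0–500 μM or 0–100 μM against benzylamine 0.17–3.3 mM. Oxidation followed at 250 nm as initial rates. Lineweaver–Burk plots; Ki taken from secondary replots of slope vs inhibitor concentration.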

Mus musculus [5] = experiment: (§4) Black mice were injected intraperitoneally with 100 uMol /kg of test compound and Striatal levels of dopamine in mice measured after 4 hours; format: functional; how it was run: as §1
Mus musculus [6] = experiment: Black mice were injected intraperitoneally with 100 uMol of test compound and Striatal levels of Dopamine in mice measured after 24 hours; format: functional; how it was run: as §1
[7] = molecular target: T2, Dopamine receptor (Mus musculus) (UniProt P51436+Q8BLD9+Q61616+P61168+P30728); experiment: as §3; format: functional; how it was run: as §1
[8] = molecular target: T2, Dopamine receptor (Mus musculus); experiment: as §4; format: functional; how it was run: as §1
[9] = molecular target: T2, Dopamine receptor (Mus musculus); experiment: Black mice were injected intraperitoneally with 100 uMol of test compound and Striatal levels of dopamine in mice measured after 24 hours; format: functional; how it was run: as §1
[10] = molecular target: T1, Amine oxidase [flavin-containing] B; experiment: Rate of oxidation against monoamine oxidase-B (MAO-B); how it was run: as §2
[11] = molecular target: T2, Dopamine receptor (Mus musculus); experiment: Black mice were injected intraperitoneally with 100 uMol of test compound and Striatal levels of dopamine in mice measured after 1 week; format: functional; how it was run: as §1

Row | SMILES | Dopamine level (Mus musculus [1]) [ng/mg] | Rate of oxidation [2] [nM min-1 ml-1] | Dopamine level (Mus musculus [3]) [ng/mg] | Ki [4] [µM] | Dopamine level (Mus musculus [5]) [ng/mg] | Dopamine level (Mus musculus [6]) [ng/mg] | Dopamine level [7] [ng/mg] | Dopamine level [8] [ng/mg] | Dopamine level [9] [ng/mg] | Rate of oxidation [10] [nM min-1 ml-1] | Dopamine level [11] [ng/mg]
1 | CN1CCC2=C(Cc3ccccc32)C1 | 18.2 | 0.21 | 21.9 | 75 | 6.5 | 24.5 |  |  |  |  | 
2 | CN1CC=C(c2ccccc2)CC1 |  |  |  |  |  |  | 5 | 4.8 | 6.5 | 25.87 | 2.7
3 | CN1CCC2C(=Cc3ccccc32)C1 (centres undefined) | 16.4 | 0 | 19.2 | 65 | 4.3 | 30.3 |  |  |  |  | 
4 | CN1CCc2c([nH]c3ccccc23)C1 |  | 0.1 |  | 400 |  |  |  |  |  |  | 
